# High-throughput results deposited in PubChem by several laboratories.
# GAA850 FXN act = frataxin GAA850 promoter activation; HEK293 lucGAA850 FXN promoter luciferase reporter, 24 h; percent of 10 µM SAHA response; activation, % at 6 µM; hit rate 0.56% among 360,000; AID 540364;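 active = activation above the average of all compounds screened plus 3 SD, cutoff fixed separately per campaign, cut at about 7.5% in these data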;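 also: 0% = DMSO wells and 100% = 10 µM SAHA wells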
# GalR3 antagonist = blocks the human galanin receptor 3. O60755. HEK293 GalR3-CNG cAMP membrane potential fluorescence; galR3 body fused to GalR1 C-terminus. inhibition, % at 3 µM. hit rate 0.44% among 360,000;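 active = inhibition above the screen-wide average plus 3 SD, cut at about 13% in these data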;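 also: forskolin and galanin both at EC90 stimulate the cells; cAMP rise reported by CNG channel membrane potential dye signal; 0% = forskolin plus galanin with DMSO and 100% = forskolin alone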
# Target sequence (O60755 1-299 limits assumed): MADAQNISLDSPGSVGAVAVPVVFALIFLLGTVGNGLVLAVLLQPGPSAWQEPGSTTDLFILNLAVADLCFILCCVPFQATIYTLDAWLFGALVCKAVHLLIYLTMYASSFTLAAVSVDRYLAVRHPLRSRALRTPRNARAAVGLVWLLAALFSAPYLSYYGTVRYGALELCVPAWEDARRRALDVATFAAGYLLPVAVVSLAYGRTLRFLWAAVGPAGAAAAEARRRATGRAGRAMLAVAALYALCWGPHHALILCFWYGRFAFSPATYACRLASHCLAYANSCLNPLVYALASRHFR
# NR2E3 ag-1 = agonists of human NR2E3 nuclear receptor; CHO-S Gal4-NCOR/VP16-NR2E3 two-hybrid, luciferase; inhibition of corepressor binding, % at 3.98 µM; hit rate 0.35% among 360,000; AID 602229;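 active = inhibition above the mean of all tested compounds plus 3 SD, cut at about 70% in these data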;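 also: 0% = DMSO with NR2E3 transfected cells and 100% = cells lacking NR2E3 construct; higher means lower luciferase signal from less NR2E3 corepressor binding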
# Target sequence (Q9Y5X4 whole entry, looked up, the tested form may be a part): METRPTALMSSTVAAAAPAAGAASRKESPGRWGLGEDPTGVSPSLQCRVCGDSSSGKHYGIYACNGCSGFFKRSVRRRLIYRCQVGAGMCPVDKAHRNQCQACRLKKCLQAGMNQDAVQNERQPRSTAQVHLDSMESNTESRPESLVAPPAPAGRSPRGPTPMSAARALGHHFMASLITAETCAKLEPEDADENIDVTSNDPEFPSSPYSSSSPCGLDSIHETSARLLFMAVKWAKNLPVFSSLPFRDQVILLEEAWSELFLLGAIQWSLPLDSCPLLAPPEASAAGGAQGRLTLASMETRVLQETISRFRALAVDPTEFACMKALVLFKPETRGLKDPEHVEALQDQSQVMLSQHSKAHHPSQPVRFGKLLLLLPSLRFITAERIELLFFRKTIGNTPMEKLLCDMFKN
# V-ATPase pHluor = yeast V-ATPase proton transport regulation by pHLuorin; S. cerevisiae, pHLuorin cytosolic pH fluorescence; response, % at 10 µM; hit rate 0.37% among 350,000; in the data active = response mostly above about 7.3%, no sharp cut-off; inactive = mostly below about 5.4%; also: actives read high
# Env fusion inh = inhibitors of HIV Env-mediated cell fusion; AID 651610; HeLa-JRFL Env/CEM21 cell fusion, luciferase; inhibition, % at 12.3 µM; hit rate 1.1% among 360,000;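 active = mean replicate inhibition score of at least 50 and every replicate individually at or above 50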;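 also: 0% = plate neutral controls and 100% = maraviroc near 300 nM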
# NR2E3 ag-2 = activates human photoreceptor nuclear receptor NR2E3; GST-NR2E3/biotin-RetCOR TR-FRET, 1536-well; hit rate 0.12% among 320,000; inhibition of corepressor binding, % at 4.78 µM; AID 2300; Q9Y5X4;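 active = percent inhibition above the cutoff of mean plus 3 SD of all tested compounds, set per screening campaign, cut at about 20% in these data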;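 also: 0% = DMSO wells and 100% = biotin wells as full block of FRET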
#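 Assay system: NR2E3–RetCOR corepressor complex. Quantity: 1.35 nM GST-NR2E3. Buffer or medium: pH 7.5 Tris-based buffer. Reagent: biotinylated RetCOR corepressor at 7 nM final. Schedule: 5 h at 4 °C. Detection: TR-FRET, emission read at 617 and 671 nm. Replicates: one well per compound, singlicate testing.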
# GAA30 FXN cntr = GAA30 FXN promoter activation counter-screen | hit rate 66% among 1,900 | shares compounds with GAA850 FXN act | activation, % at 6 µM | HEK293 lucGAA30 FXN promoter luciferase, 24 h; DMSO = 0%, 5 µM ipriflavone = 100%;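 active = mean activation above the mean of solvent-only control wells plus 3 SD, cut at about 22% in these data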;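 also: counterscreen of GAA850 promoter hits where activity marks nonselective or luminescence artifacts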
# FXN GAA850 conf = GAA850 FXN promoter activation confirmation. shares compounds with GAA850 FXN act. hit rate 86% among 1,900. HEK293 lucGAA850 FXN promoter luciferase reporter, 24 h; 100% = activation by SAHA. activation, % at 6 µM;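 active = mean activation above a set limit taken from the primary screen, cut at about 8% in these data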;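 also: 0% = DMSO wells and 100% = 10 µM SAHA wells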
# An asterisk follows results filed as active; i = inactive; x = not tested or not shown; [ ] = remark or other dose. An excerpt weighted towards active compounds, which were near 2.2% of everything screened.
SMILES,GAA850 FXN act,GalR3 antagonist,NR2E3 ag-1,V-ATPase pHluor,Env fusion inh,NR2E3 ag-2,GAA30 FXN cntr,FXN GAA850 conf
Cc1cc(C)cc(NC(=O)/C=C/c2ccc([N+](=O)[O-])s2)c1,8.7*,3,-10,-3,-42,2,-29,18*
O=C(CN1CCN(c2ccc(F)cc2)CC1)N1N=CCC1c1ccccc1 (stereo not given),3,-3,-14,-3,x,-1,x,x
COc1ccc(NC(C)=O)cc1S(=O)(=O)Nc1ccccc1C(=O)NCCc1ccccc1,3,-8,-76,8,-38,0,x,x
CC1=C(c2ccc(C)cc2)S(=O)(=O)N(CC(=O)O)C1=O,2,-4,-13,3,-10,-5,x,x
CC(C)c1ccc(N(C(=O)c2ccco2)C(C(=O)NC2CCCC2)c2ccncc2)cc1 (stereo not given),10*,-9,-127,14*,62*,2,106*,38*
C[C@@H]1CN([C@H](C)CO)C(=O)c2cc(C3=CCCC3)cnc2O[C@H]1CN(C)Cc1ccccc1C(=O)O,x,x,x,x,-5[16.7 µM],x,x,x
CC[C@@]1(C(=O)OC)N[C@H](CN(C)C(=O)Nc2ccc(OC)cc2)[C@@H]2C(=O)N(Cc3ccccc3)C(=O)[C@@H]21,17*,-4,1,-1,70*,x,84*,24*
CO[C@H]1CN(C)C(=O)c2ccc(NC(=O)Nc3cc(F)ccc3F)cc2OC[C@@H](C)N(C(=O)c2cnccn2)C[C@H]1C,x,x,x,x,-2[16.7 µM],x,x,x
CC(C)n1cnc2c(Nc3cccc(Cl)c3)nc(NCCCO)nc21,8.7*,-5,0,-3,-9,1,53*,15*
CC(Sc1nc2ccccc2c(=O)n1CC1CCCO1)C(=O)N(C)Cc1ccccc1 (stereo not given),-1,-5,-15,5,19,9,x,x
CN(C)c1nc(OCCNC(=O)COc2ccc(Cl)cc2Cl)nc(N(C)C)n1,8.3*,-5,-10,0,44*,2,16,6
COc1cccc(NC(=O)c2ccc3nc(C)sc3c2)c1,7.6*,-8,-166,-2,49,5,120*,40*
O=C(NC1CCCC1)c1cc(-c2cccs2)on1,18*,-6,-132,-3,i,1,159*,92*
Cc1cc(C)cc(NC(=O)C2CCN(S(=O)(=O)c3ccc4c(c3)NC(=O)C(C)S4)CC2)c1 (stereo not given),0,-8,6,1,8,1,x,x
COCCNC(=O)C[C@H]1CC[C@H]2[C@@H](COc3ccc(NC(=O)C4CCCC4)cc3C(=O)N2C)O1,x,x,x,x,10[16.7 µM],x,x,x
CCOc1ccc2[nH]c(C)cc(=O)c2c1,-3,2,6,3,7,-2,x,x
Cc1nnc(Sc2cc(NCCO)c([N+](=O)[O-])c3nonc23)s1,0,7,-20,-1,0,x,x,x
COc1ccc2nc(SC(C(=O)c3ccccc3)c3ccccc3)nc(C)c2c1 (stereo not given),11*,0,-15,5,-2,4,20,19*
O=C(Nc1ccc(F)cc1)Nc1ccc2c(c1)[C@H]1C[C@H](CC(=O)N3CCOCC3)O[C@@H](CO)[C@H]1O2,x,x,x,x,-15[16.7 µM],x,x,x
Cc1ccc(-c2noc(-c3ccccc3F)n2)cc1,8.1*,-8,-121,-3,-117,0,135*,45*
CSc1ccc(CC(=O)N2CCC(n3nccc3NC(=O)C3CC3)CC2)cc1,7.7*,-2,-51,-2,-23,2,96*,32*
C=C1CCN([C@@H](CC(C)C)C(=O)Nc2ccc(OC)cc2)S(=O)(=O)c2ccccc21,14*,-3,-16,-3,102*,1,22*,11*
CC1CCN(C(=O)/C(=C\c2ccco2)NC(=O)c2ccccc2)CC1,1,-8,-13,1,0,-2,x,x
CNC[C@@H]1Oc2c(NC(=O)Nc3c(C)noc3C)cccc2C(=O)N([C@@H](C)CO)C[C@H]1C,x,x,x,x,8[16.7 µM],x,x,x
CN(C)C(=O)[C@]1(Cc2ccccc2CN=[N+]=[N-])N=C(c2ccc(OCCCO)cc2)O[C@@H]1c1ccccc1,x,x,x,x,21[16.7 µM],x,x,x
SMILES,GAA850 FXN act,GalR3 antagonist,NR2E3 ag-1,V-ATPase pHluor,Env fusion inh,NR2E3 ag-2,GAA30 FXN cntr,FXN GAA850 conf
CCCn1c(=O)c2sccc2n2c(CCCC(=O)NCC3CCCO3)nnc12 (stereo not given),0,-6,-20,0,7,0,x,x
COc1ccc2c(c1)OC[C@H]1[C@H]2N2C(=O)CN(CCc3c[nH]c4ccccc34)C(=O)[C@@]2(C)[C@H]1c1ccccc1,7.8*,-1,-2,3,4,2,22*,18*
O=C(C[C@@H]1CC[C@@H](NS(=O)(=O)c2ccccc2)[C@H](CO)O1)NCc1ccncn1,x,x,x,x,-6[16.7 µM],x,x,x
Cc1cc(C)c2c(N)c(C(=O)Nc3ccc([N+](=O)[O-])cc3)sc2n1,9.4*,-6,-109,2,0,0,98*,32*
COc1ccc(S(=O)(=O)Nc2ccc3c(c2)C(=O)N([C@@H](C)CO)C[C@H](C)[C@H](CN(C)C(=O)CCC(F)(F)F)OCCCC[C@@H](C)O3)cc1,x,x,x,x,4[16.7 µM],x,x,x
O=C(O)c1ccccc1N/N=C/c1cc(Br)cc(Br)c1O,9.3*,0,-159,-4,-70,2,135*,42*
CC1CC(C)(C)Nc2ccc(N=O)cc21 (stereo not given),13*,1,-1,-1,20,x,58*,67*
CN(C(=O)c1cccc(COc2ccc(Cl)cc2Cl)c1)c1ccccc1,8.3*,-3,-234,3,-24,0,102*,39*
Cn1c(NC(=S)Nc2ccccc2)nc2ccccc21,8.2*,-2,29,11,x,18,85*,27*
Cc1ccc(S(=O)(=O)Nc2ccc3c(c2)C(=O)N([C@@H](C)CO)C[C@H](C)[C@H](CN(C)C(=O)Nc2cccc4ccccc24)O3)cc1,x,x,x,x,3[16.7 µM],x,x,x
Cc1c(CN(C)C)c2c(n1C)C(=O)c1ccc(Br)cc1-2,11*,-14,3,1,-10,-5,20,18*
COCCn1c(NC(=S)NC(=O)C2CC2)cc(=O)[nH]c1=O,-1,3,-14,0,16,-1,x,x
C=CCn1c(SCC(=O)Nc2ccccc2OC)nc2c([nH]c3ccccc32)c1=O,13*,-1,-4,3,63*,1,18,12*
O=c1[nH]cnc2c1ncn2[C@@H]1O[C@H](CO)[C@@H](O)[C@H]1O,-4,x,-8,4,2,5,x,x
C[C@H]1CN([C@@H](C)CO)C(=O)c2cc(NS(=O)(=O)c3ccc(Cl)cc3)ccc2O[C@@H]1CN(C)S(C)(=O)=O,x,x,x,x,11[16.7 µM],x,x,x
Cc1ccc(C)c(S(=O)(=O)/N=C2\C=C(NS(=O)(=O)c3ccccc3)C(=O)c3ccccc32)c1,1,-7,19,-1,10,-2,x,x
